# Assay outcomes deposited in PubChem by Sanford-Burnham Center for Chemical Genomics.
# In the library only some 1.8% were active in any assay of this set; here they are far more common.
# STEP block: blocks human striatal-enriched tyrosine phosphatase; P54829; recombinant STEP, OMFP fluorogenic substrate, fluorescence; inhibition, % at 20 µM; 0.25% of 360,000 active; AID 588621;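 active means inhibition at 20 µM, scaled per plate between control wells, above about 37%, limit read from the data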;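 further: 0% = DMSO with enzyme and substrate and 100% = substrate only without enzyme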
#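 Test system: STEP tyrosine phosphatase / Reagent: OMFP at 25 µM / Doses: 20 µM, 1% DMSO / Read-out: percent inhibition scaled to no-enzyme and uninhibited-enzyme controls, plate-pattern corrected / Detection: FITC-channel fluorescence of OMFP product / Medium: Bis-Tris buffer pH 6.0, 2.5 mM DTT, 0.005% Tween 20 / Schedule: 20 min at room temperature, dark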
# HKDC1 inh: HKDC1 (human) hexokinase inhibition; Q2TB90; recombinant HKDC1, G6PDH/diaphorase resazurin coupled fluorescence; inhibition, % at 20 µM; 0.16% of 340,000 active; AID 493160;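 active means inhibition above about 35% when tested at 20 µM, limit read from the data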;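 further: plate controls were DMSO wells with enzyme for no effect and DMSO wells lacking enzyme for full effect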
#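 System: Recombinant HKDC1 hexokinase | Amount: HKDC1 at 5 µg/mL | Reagent: Glucose with 1 mM ATP | Doses: Single 20 µM dose | Incubation: Reaction time 90 min, room temperature, protected from light | Signal: Coupled resazurin fluorescence, excitation 525 nm, emission 613 nm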
# DNMT1 block: inhibitors of human DNMT1; DNMT1 molecular beacon, Hinp1I cleavage, fluorescence; 0.83% of 360,000 active; P26358; inhibition (reported as % activation of signal), % at 10 µM; in the data active means inhibition above about 50%
# Scp1 inh: Scp-1 (human) phosphatase inhibition. Q9GZU7. Recombinant Scp1, phosphopeptide, malachite green phosphate absorbance. inhibition, % at 20 µM. 0.88% of 340,000 active. AID 493091;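 active means inhibition above about 50% at 20 µM, limit read from the data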;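 further: plate controls were DMSO wells with enzyme for no effect and wells lacking enzyme for full effect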
# Target sequence (Q9GZU7 76-261 limits assumed): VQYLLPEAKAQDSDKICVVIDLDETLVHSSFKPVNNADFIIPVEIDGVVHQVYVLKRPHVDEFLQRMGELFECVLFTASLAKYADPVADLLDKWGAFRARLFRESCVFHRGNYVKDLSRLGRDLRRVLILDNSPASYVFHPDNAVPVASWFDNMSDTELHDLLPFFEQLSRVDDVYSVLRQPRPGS
#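 Test system – truncated SCP-1 phosphatase (76-261aa) · Reagent – Phosphorylated 17-residue peptide substrate · Incubation – 45 min room-temperature reaction, 5 min colour, 30 min stabiliser · Detection – colorimetric phosphate reagent with accelerator and stabiliser, absorbance at 630 nm · Measure – % inhibition at 20 µM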
# SUMO1 PPI mod: alters human SUMO1 binding to SIM partners | 0.33% of 360,000 active | SUMO1 binding to a labelled peptide, TR-FRET, 1 h | inhibition, % at 20 µM | AID 602429; in the data active means inhibition above about 37%
# Target sequence (P63165 whole entry, looked up): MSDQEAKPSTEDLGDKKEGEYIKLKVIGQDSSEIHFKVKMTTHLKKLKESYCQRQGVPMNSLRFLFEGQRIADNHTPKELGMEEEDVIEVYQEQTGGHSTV
# LMPTP block: blocks human LMPTP phosphatase. inhibition, % at 20 µM. 0.22% of 360,000 active. recombinant LMPTP-A, OMFP fluorogenic substrate, fluorescence intensity. AID 651560;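 active means compounds that cut the enzyme signal by at least half of the control window in the single-dose screen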;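 further: plate controls were DMSO wells with enzyme plus substrate for no effect and substrate without enzyme for full effect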
# Target sequence (P24666 whole entry, looked up): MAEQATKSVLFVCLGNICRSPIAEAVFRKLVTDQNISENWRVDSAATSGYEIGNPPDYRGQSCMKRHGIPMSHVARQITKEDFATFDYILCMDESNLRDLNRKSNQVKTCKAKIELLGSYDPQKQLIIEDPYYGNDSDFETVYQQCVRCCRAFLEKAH
#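 Test system: LMPTP-A phosphatase enzyme; input: 0.625 nM LMPTP-A final; reagent: OMFP substrate, 400 µM final; compound dosing: 20 µM single dose, 3% DMSO; incubation: 50 min dark incubation at room temperature; measured by: endpoint fluorescence intensity from OMFP dephosphorylation; measure: % inhibition relative to no-enzyme and uninhibited control wells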
# Scp1 confirm: Scp-1 (human) inhibition, single-dose confirmed. shares compounds with Scp1 inh. recombinant SCP-1 catalytic domain, phosphate release, malachite green absorbance. inhibition, % at 20 µM. 61% of 2,500 active. AID 540281;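 further: plate controls were DMSO with enzyme for no effect and buffer wells lacking enzyme for full effect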
# Scp-1 MG ctr: colorimetric interference in Scp-1 counter-screen | shares compounds with Scp1 inh | Colorimetric interference counterscreen, malachite green absorbance 630 nm | apparent inhibition (interference), % at 20 µM | 2,500 tested, under 10 active | AID 540313;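 further: compounds added after enzyme reaction finished so only phosphate colour detection is probed; plate controls were DMSO wells with completed Scp-1 reaction for no effect and substrate wells lacking enzyme for full effect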
# Scp-1 Tm shift: binds human Scp-1, shifting its melting temperature | 25% of 1,500 active | thermal shift relative to vanadate control, % at 40 µM | AID 540329 | shares compounds with Scp1 inh | Recombinant SCP1, Sypro Orange thermal shift Tm;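 active means substances whose mean melting-temperature shift, as a percentage of the reference inhibitor's shift, reaches about 5.3%, limit read from the data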;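 further: 0% = Tm of DMSO wells and 100% = Tm with sodium orthovanadate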
# Numbers without * were called inactive; . = no result shown.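 How the source made its calls, unless noted: active means inhibition of at least 30% at 20 µM; inactive means the rest.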
SMILES,STEP block,HKDC1 inh,DNMT1 block,Scp1 inh,SUMO1 PPI mod,LMPTP block,Scp1 confirm,Scp-1 MG ctr,Scp-1 Tm shift
CCc1nc2c(OCc3ccc(F)cc3)cccn2c1N(C)C(=O)COc1ccccc1,1.3,.,-7.1,.,-3.7,-2.1,.,.,.
CC(Nc1nc(-c2ccccc2O)nc2ccccc12)c1ccccc1 (centres undefined),0.7,3.1,-8.5,9.7,-3.1,5.9,.,.,.
O=C(NCCN1CCNC1=O)C1CCC(=O)N(Cc2cccc(C(F)(F)F)c2)C1 (centres undefined),-2.4,-5.4,-0.5,-1.1,-2.4,-1.6,-19.4,-16.2,.
CN1C(=O)N(CC(=O)c2ccc3c(c2)OCO3)C(=O)C12CCCCC2,-0.4,.,1.3,.,-2.9,-1.7,.,.,.
COc1ccc(OC)c(S(=O)(=O)N2CCN(C(=O)c3cc(C4CC4)nn3-c3ccccc3)CC2)c1,4.8,-2.6,-3.5,-5.0,-1.4,1.1,.,.,.
COc1cc(C=C2CCCC(=Cc3ccc(OCC4CO4)c(OC)c3)C2=O)ccc1OCC1CO1 (centres undefined),-1.4,.,-19.6,.,15.3,1.4,.,.,.
CC(=O)OCCCn1c(C)[n+](C)c2cc(Cl)c(Cl)cc21,-3.7,-11.5,9.2,72.6*,-2.7,-1.3,-6.5,-10.9,.
CCOC(=O)c1cc2c(c(CCO)n1)[C@@H](CCO)N(S(=O)(=O)C(C)(C)C)C2,3.1,-4.3,1.8,-10.9,7.2,-0.8,.,.,.
O=C(Nc1nc(-c2ccccn2)cs1)c1ccco1,4.0,-6.5,13.2,-4.7,22.6,5.7,.,.,.
O=C(Nc1ccccc1)c1nc[nH]c1C(=O)NCc1ccccc1,-5.9,-0.6,2.6,-11.2,11.7,0.7,.,.,.
O=S(=O)(c1ccc(F)cc1)N1CCN(c2ccccc2)CC1,2.7,-2.6,-2.1,-10.8,1.6,-0.6,.,.,.
COC(=O)C1=C(C(=O)OC)C2(OC1c1ccccc1C)C(=O)c1ccccc1C2=O (centres undefined),1.5,3.6,-1.8,56.4*,-4.9,1.7,-9.9,-6.8,.
COc1ccc(/C=C/C(=O)O)cc1S(=O)(=O)NCc1cccnc1,0.7,-2.7,12.4,12.3,7.5,-0.5,.,.,.
CC#CC#Cc1cccc(=O)o1,16.6,-1.2,56.5*,53.8*,-14.5,7.6,41.9*,-2.4,-8.1
CCOc1nc(Nc2ccc(OC)cc2)nc(OCC)n1,12.5,1.5,3.1,66.9*,1.2,-0.4,29.9,-17.3,.
Fc1ccc(CSc2nc3ncc(Br)cc3[nH]2)cc1,-3.1,1.6,10.0,59.4*,1.2,23.8,69.5*,-7.6,-13.8
COc1cccc(C(C)(O)c2nc(-c3cccc(NC(C)=O)c3)cs2)c1 (centres undefined),-0.2,.,1.2,.,0.4,-0.3,.,.,.
CCOC(=O)C1(C)C(C(=O)OC)=C(c2ccc(OC)cc2)c2ccccc2N1C(=O)OC (centres undefined),-3.0,2.3,3.1,95.6*,-2.4,0.4,56.5*,-10.9,-8.8
CN(C)CCN1CCN(C2CN(CCc3ccccc3)S(=O)(=O)C2)CC1 (centres undefined),14.3,.,21.1,.,14.1,-2.5,.,.,.
O=C(CN1C(=O)NC2(CCCCC2)C1=O)Nc1nc2c(F)cc(F)cc2s1,-3.0,2.4,-10.3,-0.4,6.3,0.7,-8.1,-10.6,.
COc1cc2cnc(-c3ccccc3)c(-c3cc(OC)c(OC)c(OC)c3)c2cc1OC,-1.3,12.0,2.6,61.3*,2.3,0.5,37.1*,0.1,-7.6
Cc1nn(CC(=O)Nc2ccccc2)c(=O)c2ccccc12,-11.9,4.5,3.3,69.9*,-1.1,-1.4,-3.5,-5.2,.
O=C(CSCc1cccc(Br)c1)N=Nc1c(O)[nH]c2ccccc12,-1.4,2.6,-0.3,-8.1,-20.7,2.4,.,.,.
O=C(Nc1cccc(-c2nc3ncccc3o2)c1)c1cc2ccccc2o1,-3.2,6.0,1.3,2.6,-1.6,1.8,.,.,.
Cn1nnc(-c2ccc(OCc3ccccc3F)cc2)n1,4.4,-1.5,3.5,64.5*,-3.1,0.5,-9.6,-9.6,.
SMILES,STEP block,HKDC1 inh,DNMT1 block,Scp1 inh,SUMO1 PPI mod,LMPTP block,Scp1 confirm,Scp-1 MG ctr,Scp-1 Tm shift
Cc1ccc(OCC(=O)NNC(=O)Cn2nnc(-c3ccccc3)n2)cc1,31.5,7.4,0.9,52.6*,-3.4,35.8,41.2*,-4.3,-8.1
O=C(CCC(=O)Nc1ccc(Br)cc1)N/N=C/c1cc([N+](=O)[O-])ccc1O,0.2,-3.1,-0.8,73.9*,-8.1,14.3,22.9,-9.3,.
N#Cc1ccc(OCC(=O)NCC2COc3ccccc3O2)cc1 (centres undefined),-1.4,-4.1,-3.8,-6.5,3.1,0.0,.,.,.
COCCN(C(=O)COC(=O)Cc1coc2cc3c(cc12)CCC3)c1c(N)n(Cc2ccccc2)c(=O)[nH]c1=O,24.2,-4.1,31.1,67.4*,11.2,18.5,55.0*,-21.6,-25.1
CCOc1ccccc1-c1nc(-c2cc3ccc(C)cc3[nH]c2=O)no1,32.7,-5.3,4.2,57.0*,0.5,3.5,39.4*,-3.8,-4.1
COc1cc(Cl)c(C)cc1NC(=O)CSc1sc2c(O)cc(=O)[nH]c2c1C#N,15.5,4.9,44.2,64.9*,23.3,34.9,76.4*,-0.5,12.7*
O=C(COc1ncnc2sccc12)N1CCN(C(=O)c2ccco2)CC1,7.1,1.2,35.4,91.5*,46.5*,5.5,63.9*,-20.2,1.8
COC(=O)CCC(=O)OC1(C)C(=O)C2=CN(CCCOC(C)C)C(c3ccc(OC)cc3)=CC2=C(Br)C1=O (centres undefined),1.0,28.2,-15.8,6.4,-18.6,5.7,.,.,.
COc1ccc2nc(COC(=O)c3cccs3)c(C(C)=O)[n+]([O-])c2c1,-0.6,-4.4,-3.2,102.7*,-25.7,0.1,0.5,-16.2,.
N#CC1=C(SCC(=O)Nc2ccc(C(=O)O)cc2)NC(=O)CC1c1ccco1 (centres undefined),22.4,1.4,28.5,52.3*,27.2,0.1,45.6*,-14.2,4.7
